Screening data from PubChem.
MrgX1 agonist = human MrgX1 receptor agonism, primary screen; Q96LB2; MrgX1-HEK293 cells, Fluo-4 calcium fluorescence, agonist mode; stronger effect = higher value; 310,000 tested, 0.44% active; B-score at 10 µM; AID 588627;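 active means calcium response B-score plate-corrected fluorescence ratio at least 3 library SD, with starting fluorescence B-score inside 5 SD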
Target sequence (Q96LB2 whole entry, looked up): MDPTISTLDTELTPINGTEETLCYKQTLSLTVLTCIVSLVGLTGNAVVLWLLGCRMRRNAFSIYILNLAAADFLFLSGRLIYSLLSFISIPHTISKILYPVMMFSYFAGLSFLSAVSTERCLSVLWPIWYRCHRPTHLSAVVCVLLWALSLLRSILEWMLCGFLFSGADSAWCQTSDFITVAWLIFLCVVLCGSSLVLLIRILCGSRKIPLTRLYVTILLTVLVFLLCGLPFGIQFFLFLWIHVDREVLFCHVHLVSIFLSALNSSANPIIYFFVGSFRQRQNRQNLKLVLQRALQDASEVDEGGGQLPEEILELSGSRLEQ
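Material – MrgX1-expressing HEK293 cells · Input – 15,000 cells seeded per well · Dosing – compound as first of three additions · Times – overnight seeding, then 1 h dark dye loading · Measured by – kinetic Fluo-4 NW fluorescence of intracellular calcium · Read-out – B-scored fluorescence response ratio · Benchmarks – positive and negative control wells on each plate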
MrgX1 antagonist = human MrgX1 receptor antagonism, primary screen; Q96LB2; MRGX1-HEK293 calcium flux, Fluo-4, BAM8-22 antagonism; stronger effect = lower value; B-score at 10 µM; 310,000 tested, 1.3% active; AID 588676;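 active means calcium-response B-score plate-corrected more than 3 library SD below zero, starting fluorescence within 5 deviations, no agonist response on first addition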;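 further: peak minus trough fluorescence over baseline after final BAM8-22 challenge near maximal dose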
MrgX1 PAM = human MrgX1 positive allosteric modulation, primary screen; Q96LB2; MrgX1-HEK293, Fluo-4 calcium flux, FDSS; stronger effect = higher value; B-score at 10 µM; 310,000 tested, 0.63% active; AID 588675;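 active means plate-corrected calcium response at least 3 library SD above typical, normal starting fluorescence, not activating the receptor alone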;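 further: compound read alongside a low EC10 to EC30 dose of BAM8-22 agonist; peak minus trough fluorescence over baseline measured at the second addition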
RGS4 inh = inhibitors of human RGS4. B-score at 10 µM. AID 463165. P49798. HEK293 M3R/RGS4 inducible, Fluo-4 calcium flux; stronger effect = higher value; triggered by carbachol at its EC20. 310,000 tested, 0.45% active;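 active means B-score, a plate-corrected calcium signal, over three deviations above library mean, with baseline fluorescence within five deviations of library mean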;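 further: RGS4 expression induced by doxycycline in cells with stable M3 receptor; B-score is computed from the integrated fluorescence ratio over baseline after carbachol; higher B-score means a larger calcium signal and so more RGS4 inhibition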
RGS4 act = RGS4 potentiation or activation | HEK293 M3R/inducible RGS4, carbachol calcium flux Fluo4; stronger effect = lower value | B-score at 10 µM | 310,000 tested, 0.92% active;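 active means B-score of the integrated calcium signal more than 4 SD below the library mean, with starting fluorescence not abnormally high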;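 further: negative B-score means reduced calcium response which marks RGS4 activation or potentiation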
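Material: Inducible-RGS4 HEK293 cells carrying M3 receptor; also added: carbachol at ECmax as muscarinic agonist stimulus; incubation: compound preincubation 20 min at room temperature before agonist; signal: Fluo4-AM (2 µM) calcium-flux fluorescence, kinetic read; measure: integrated calcium ratio converted to B score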
RGS4 block valid = RGS4 inhibitor validation; HEK293 M3R/RGS4, carbachol calcium Fluo-4 fluorescence; carbachol added at its EC20; 0 = buffer wells, 100 = carbachol control; shares compounds with RGS4 inh; 1,700 tested, 65% active; calcium response, % at 10 µM;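 active means duplicate-averaged calcium response above the buffer-only control mean plus 5 SD of those controls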;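 further: integrated fluorescence ratio F max minus min over baseline F0; higher response in RGS4-induced cells means RGS4 inhibition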
M3R Ca ctr = checks RGS4 inhibitor effects in non-induced HEK293 M3R cells | shares compounds with RGS4 inh | carbachol calcium Fluo-4; submaximal (EC20) carbachol stimulus; buffer wells 0%, carbachol control wells 100% | activity (percent), % at 10 µM | 1,900 tested, 20% active; call rule not given here;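 further: RGS4 induction absent so cells express M3R without RGS4; higher means more calcium signal and flags a non-specific hit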
M3R basal Ca ctr = second RGS4 inhibitor counter-screen in uninduced cells lacking carbachol; shares compounds with RGS4 inh; AID 493001; calcium response (agonist-mode artifact), % at 10 µM; 1,900 tested, 22% active; HEK293 M3R/RGS4 non-induced, Fluo-4 calcium, no carbachol; normalised: buffer wells 0%, carbachol wells 100%;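 active means duplicate-averaged calcium rise in uninduced cells above buffer wells' mean plus 5 SD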
Active calls of the source: *; i = inactive; nt = no result given. An excerpt weighted towards active compounds, which were near 3.5% of everything screened.

SMILES | MrgX1 agonist | MrgX1 antagonist | MrgX1 PAM | RGS4 inh | RGS4 act | RGS4 block valid | M3R Ca ctr | M3R basal Ca ctr
CCOC(=O)Cn1c(=S)[nH]c2c(oc3ccc(Cl)cc32)c1=O | i | i | i | i | i | nt | nt | nt
COc1ccc2c(C)cc(SCC(=O)Nc3ccc(Cl)cn3)nc2c1 | i | i | i | i | i | nt | nt | nt
NS(=O)(=O)c1ccc(NS(=O)(=O)c2ccc3c(c2)OCCO3)cc1 | i | i | i | i | i | nt | nt | nt
N#Cc1c(NC(=O)C2CC=CCC2C(=O)O)sc2c1CCCCCC2 (configuration not stated) | i | i | i | 5* | i | 20%* | i | i
C=CCn1c(O)c(C2=c3ccccc3=NC2=O)sc1=Nc1ccc(O)cc1 | i | i | i | i | i | nt | nt | nt
CCC1CC(CSc2ncn[nH]2)OC1=O (configuration not stated) | i | i | i | i | i | nt | nt | nt
COC(=O)c1cc(Sc2cccc(Cl)c2Cl)ccn1 | i | i | i | i | i | nt | nt | nt
CCc1ccc(CN2CCCC(C(=O)Nc3ccccc3-c3ccc(OC)cc3)C2)o1 (configuration not stated) | i | i | i | i | i | nt | nt | nt
Cc1cc(C=C2C(=O)c3ccccc3C2=O)c(C)n1-c1ccc(C(=O)O)cc1 | i | i | i | i | i | nt | nt | nt
O=[N+]([O-])/C=C\c1ccc(N2CCOCC2)cc1 | 41* | i | i | 35* | i | 88%* | 94%* | 35%*
CC(=O)CCc1oc2ccc(C)cc2c1-c1ccc(C)o1 | i | i | i | i | i | nt | nt | nt
O=C(O)CCN1C(=O)/C(=C\c2ccc(-c3nc4ccccc4s3)o2)SC1=S | i | i | i | i | i | i | i | 54%*
O=C(Nc1nnc(-c2ccccn2)o1)c1cccc(Cl)c1 | i | i | i | i | i | nt | nt | nt
CCCCC1=CC2=C(c3ccco3)C(=O)C(C)(OC(=O)c3ccc(OC)cc3)C(=O)C2=CN1Cc1ccc(OC)cc1 (configuration not stated) | nt | nt | nt | i | i | nt | nt | nt
O=C(Nc1ccc2ccccc2c1)C(=O)C1C(=O)Nc2ccccc21 (configuration not stated) | i | i | 6.9* | 8.1* | i | 12%* | i | i
CC(=C/c1ccccc1)/C=N/n1c(-c2ccncc2)n[nH]c1=S | i | i | i | 5.1* | i | 16%* | i | i
Cc1cc2cc(C=C(C#N)C#N)c(Cl)nc2cc1C | 36* | i | i | 5.9* | i | 14%* | i | 25%*
Cc1ccc(/C=c2\sc3n(c2=O)CN(c2ccc(Br)cc2)CN=3)o1 | i | i | i | i | i | nt | nt | nt
Oc1ccc(N=C/C=C/c2cccc(Br)c2)cc1-c1nc2ccccc2s1 | i | i | i | 8.6* | i | i | i | i
COc1cccc(-c2nc(N)nc(SC)c2C#N)c1 | i | i | i | i | i | nt | nt | nt
Cc1[nH]c(C)c(S(=O)(=O)NCc2ccco2)c1C(=O)N1CCCCC1 | i | i | i | i | i | nt | nt | nt
